In the EternaBench riboswitch data:

Assays:
MS2 coat protein [1] = assay: apparent Kd, MS2 coat protein; higher = weaker binding; RNA-MaP array; tryptophan 2.4 mM where present
Method in brief: (§1)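 On Illumina sequencing-chip clusters, designs were transcribed by stalled E. coli RNA polymerase and titrated with SNAP-549-labelled MS2 coat protein (0.7 or 1.5 nM, doubling to 3 µM), without and then with constant ligand, in 100 mM Tris-HCl pH 7.5, 80 mM KCl, 4 mM MgCl2, BSA, DTT, yeast tRNA and Tween-20. Apparent Kd is the median of filtered per-cluster curve fits to green signal normalised to red-channel RNA signal and control-cluster median Fmax.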

MS2 coat protein [2] = assay: apparent Kd, MS2 coat protein; higher = weaker binding; RNA-MaP array; theophylline 2 mM where present
Method in brief: as §1

[3] = designed as: ON switch for tryptophan, no ligand
[4] = ligand present: tryptophan, designed as: ON switch for tryptophan
[5] = designed as: ON switch for theophylline, no ligand
[6] = ligand present: theophylline, designed as: ON switch for theophylline
[7] = designed as: OFF switch for theophylline, no ligand
[8] = ligand present: theophylline, designed as: OFF switch for theophylline

| Sequence | apparent Kd (MS2 coat protein [2]; [5]) | apparent Kd (MS2 coat protein [2]; [6]) | apparent Kd (MS2 coat protein [2]; [7]) | apparent Kd (MS2 coat protein [2]; [8]) | other results |
| --- | --- | --- | --- | --- | --- |
| AUACAUGAGGAUCACCCAUGUGAUGGCCGGCGAGGACCGGUACGGCCGCCACUCGUGAUCCGUCCUGAAAGCAAAGCUCUCAACA |  |  |  |  | apparent Kd (MS2 coat protein [1]; [3]): 47.2 nM; apparent Kd (MS2 coat protein [1]; [4]): 91.2 nM |
| GCAUCCUAGUCGGCCGCCACUGCAUCACCAGUGGCAGGUGAUCAACAUGAGGAUCACCCAUGUAGCAGGACCGGGACUAGGAUGC |  |  |  |  | apparent Kd (MS2 coat protein [1]; [3]): 135 nM; apparent Kd (MS2 coat protein [1]; [4]): 43.7 nM |
| AACAUGAGGAUCACCCAUGUACAUUUCGAUCGAGGACCGGUACGGCCGCCACUCGAAAACAUGAGGAUCACCCAUGUUCAACAGG |  |  |  |  | apparent Kd (MS2 coat protein [1]; [3]): 296 nM; apparent Kd (MS2 coat protein [1]; [4]): 184 nM |
| GGGAGGUAGGCGGCCGCCACUGAUUUUCAUAUAUAUAUAACAUGAGGAUCACCCAUGUAGAUAUGCAGGACCGGGCCUGUUUUUU |  |  |  |  | apparent Kd (MS2 coat protein [1]; [3]): 23.9 nM; apparent Kd (MS2 coat protein [1]; [4]): 19.3 nM |
| GGUUACUCUACGGCCGCCACUGAACAUGAGGAUCACCCAUGUAAUGUUCAGUAGUCUUUAGACAACAGGACCGGGUAGUGUAACC |  |  |  |  | apparent Kd (MS2 coat protein [1]; [3]): 228 nM; apparent Kd (MS2 coat protein [1]; [4]): 215 nM |
| GCUGGACUUUCGGCCGCCACUGAGAGAGUCGUGUGAACAUGAGGAUCACCCAUGUAAUAUAUAUACAGGACCGGGAGGGUUGUGC |  |  |  |  | apparent Kd (MS2 coat protein [1]; designed as: OFF switch for tryptophan, no ligand): 11.8 nM; apparent Kd (MS2 coat protein [1]; ligand present: tryptophan, designed as: OFF switch for tryptophan): 11.9 nM |
| CUCGAGGCCGGUGAUACCAGACACGAAACUAUACAUGAGGAUCACCCAUGUCAAACAACGGUCCCUUGGCAGCAUGGGUGUAUCC | 68.9 nM | 64.5 nM |  |  |  |
| AUAACAUGAGGAUCACCCAUGUAAGGUGAUACCAGACGAAGUAAAGUCCCUUGGCAGCACAAGCAUAGUUGCGAAUAUUGAUAGA | 469 nM | 63.1 nM |  |  |  |
| UGUAACAUGAGGAUCACCCAUGUGAGUGAUACCAGAUUAGUAGUAGUCCCUUGGCAGCAUAUUGGGCGAGUGUAUAGUCUAUGCG | 165 nM | 221 nM |  |  |  |
| AUUUAUUGUCGUGAUACCAGACAUACAUGAGGAUCACCCAUGUUAAGUAACUUUUUUCAGGUCCCUUGGCAGCACUUUUUAAUUA | 17.3 nM | 13.9 nM |  |  |  |
| AAGACAUGAGGAUCACCCAUGUGGAGGGAUACCAGCCUGUGUGUGGGCCCUUGGCAGCUUAAAUUUAAUUUAAUUAAAUAAAUUU | 34.7 nM | 36.1 nM |  |  |  |
| GGUGAUCCGUAUCACCGGAUCACCGGUGAUACCAGCAUCGAAAGAUGCCCUUGGCAGCACCAACAUGAGGAUCACCCAUGUAAUA | 165 nM | 26.4 nM |  |  |  |
| AUUAUCAUGGUCAUAUAUAUUUCGUCAGAUACCAGACUAGAUAUAGUCCCUUGGCAGCUGUUACAUGAGGAUCACCCAUGUUAUU |  |  | 121 nM | 44.5 nM |  |
| UGACAUUGCUGCGAUACCAGACAUGAGGAUCACCCAUGUACCAAGGUAAAGAAAUAACGUGUCCCUUGGCAGCGCAGCAAUGUCU |  |  | 9.91 nM | 91.1 nM |  |
| AGGAAACAACAUGAGGAUCACCCAUGUGAUACCAGUAUCAAAAGAUACCCUUGGCAGCACACAUGACAUGAGGAUCACCCAUGUA | 41.4 nM | 84.4 nM |  |  |  |
| UAAAAUAAAAGGGUGAAGGUAUAAACAGAUACCAGCCAGAUAACUGGCCCUUGGCAGCUGAAUGACAUGAGGAUCACCCAUGUCU | 12 nM | 33.3 nM |  |  |  |
| ACUCGGUAUGUCUAAUACCGAGAGUAUGAUACCAGUAUGGUGACAUACCCUUGGCAGCAUGGGACAUGAGGAUCACCCAUGUGUU | 538 nM | 505 nM |  |  |  |
| AGCCUCAUACAUGAGGAUCACCCAUGUGAUACCAGUCAGGAAACUGACCCUUGGCAGCGCAUGAGGAUCACCCAUGUGCGAGGCA |  |  | 43.5 nM | 192 nM |  |
| ACGAACGAUAGUGAUACCAGACGUACAUGAGGAUCACCCAUGUUAUACACAUGGUUUAUUGUCCCUUGGCAGCACGUUAAGUUCG |  |  | 274 nM | 295 nM |  |
| AAGCUGACAAGAAGGUGUUCCUAAGCUGAUACCAGCCUGGAAACAGGCCCUUGGCAGCAGCACAUGAGGAUCACCCAUGUAAUAA |  |  | 118 nM | 79.2 nM |  |
| UACACAUGACAUGAUACCAGCCCAUGUGAACAUGAGGAUCACCCAUGUAUGAGGACAUGAGGCCCUUGGCAGCAUGUAUACAUGA | 10.2 nM | 10.2 nM |  |  |  |
| UUCUGGACCCGUGAUACCAGAGACAUGAGGAUCACCCAUGUACAUGAGGAUCACCCAUGUCUCCCUUGGCAGCACUGCAGGGAGC |  |  | 115 nM | 875 nM |  |
| AGACAUGAGGAUCACCCAUGUAGCAUGGAUACCAGAUCCAGAUUUAUCCCUUGGCAGCUGUGGUAAAGUGAUGGAUUGCUCCUAG |  |  | 44.3 nM | 55.5 nM |  |

| Sequence | apparent Kd (MS2 coat protein [2]; [5]) | apparent Kd (MS2 coat protein [2]; [6]) | apparent Kd (MS2 coat protein [2]; [7]) | apparent Kd (MS2 coat protein [2]; [8]) | other results |
| --- | --- | --- | --- | --- | --- |
| AGACAUGAGGAUCACCCAUGUAGUAUGGAUACCAGAUCCAGAUUUAUCCCUUGGCAGCUGUGGUACAGCGUUGCAUCGCUCCUAG |  |  | 32.3 nM | 34.5 nM |  |
| GAUGAUAUUGCAGAUACCAGACACAUGAGGAUCACCCAUGUCGCUGGGUUACUGGGUCGUGUCCCUUGGCAGCUGCGAUAUCAUC |  |  | 44 nM | 339 nM |  |
| UGUAUGUGAUUUGAUACCAGACCAGCUGGUGGUACAUGAGGAUCACCCAUGUAGGUUUGGGUCCCUUGGCAGCAAAUCGCAUACU | 47.9 nM | 30 nM |  |  |  |
| GCACCAGGUACGGAUACCAGACGUUGCCAAACAGGGUGACAUGAGGAUCACCCAUGUACUGUCCCUUGGCAGCCGUACCUGGUGC |  |  | 22.3 nM | 653 nM |  |
| UCUUUCUAUGUAGAUACCAGCAUGUUAUCUUUCUUUUGACAUGAGGAUCACCCAUGUAAAUGCCCUUGGCAGCUACAUUUUCUUU | 21.4 nM | 15.4 nM |  |  |  |
| GCACCAGGUACGGAUACCAGCUAUAGGCCCAAUGGGCGACAUGAGGAUCACCCAUGUGAUGGCCCUUGGCAGCUGUACCUGGUGC | 211 nM | 24.1 nM |  |  |  |
| AUAAGUAAUGUUUCGUGUUUUAUUACAGAUACCAGACUAUACGUUGUCCCUUGGCAGCUGGAUUACAUGAGGAUCACCCAUGUUG |  |  | 19.5 nM | 35.1 nM |  |
| ACCUACACGGAGACGUGUAGGAGUAAUGAUACCAGCAUGGAGACAUGCCCUUGGCAGCGUUACAUGAGGAUCACCCAUGUGGUGC |  |  | 21.1 nM | 483 nM |  |
| UGAUCCUACAGAGAUACCAGUGCCACUGAGUGACCAGACACAUGAGGAUCACCCAUGUAACACCCUUGGCAGCUCAACUAGAGGG | 20.4 nM | 69.7 nM |  |  |  |
| UGUAACAUGAGGAUCACCCAUGUGAGUGAUACCAGAUAAGUAGUAGUCCCUUGGCAGCAUAUUGGGCGAGUGUAUAGUCUAUACG | 157 nM | 179 nM |  |  |  |
| UUAAUGGAGCUUUUAUUUACGAUUUCUGAUACCAGUGUUUCAUUUCACCCUUGGCAGCAGUGACAUGAGGAUCACCCAUGUAAUA | 25.7 nM | 22.8 nM |  |  |  |
| ACUAGCGCACAUGAUACCAGCGACAUGAGGAUCACCCAUGUACGGCGUGUAUCGAAAGGUUGCCCUUGGCAGCAUGAUAGCGCUG |  |  | 13.9 nM | 255 nM |  |
| GAUGAACUAUUUGAUACCAGACUACAUGAGGAUCACCCAUGUGAGUUUAUACUUCUGUCAGUCCCUUGGCAGCAAAUAGUUUAUC |  |  | 19.2 nM | 123 nM |  |
| CAUAAUUUAUCCUAUAAAACUAUUAGUGAUACCAGCACCUCAUGAUGCCCUUGGCAGCACUUACAUGAGGAUCACCCAUGUUUUA | 172 nM | 214 nM |  |  |  |
| AUAACAUGAGGAUCACCCAUGUAAGCAGAUACCAGCUAGGAAACUAGCCCUUGGCAGCUGCAAGGUGAUCCUAAUGCAGCUGCAA |  |  | 154 nM | 119 nM |  |
| UGACAUUGCUCAGAUACCAGACAUGAGGAUCACCCAUGUACCAAGGUAACCGAAAGGCAUGUCCCUUGGCAGCUGAGCAAUGUCU |  |  | 11.1 nM | 225 nM |  |
| AGCGUAUAGACGGAUACCAGCGCCAAUUAACAUGAGGAUCACCCAUGUAGUGUGGGUGGACGCCCUUGGCAGCCGAGUAUAGGUA |  |  | 97.8 nM | 284 nM |  |
| AACAUGAGGAUCACCCAUGUGUCCCUUGAUACCAGUCCCAUGUGAGACCCUUGGCAGCAAACAUGAGGAUCACCCAUGUCCCAUG | 102 nM | 142 nM |  |  |  |
| GAUGAACUAUUUGAUACCAGACUACAUGAGGAUCACCCAUGUGAGUUUCGUCCUCUGCCAGUCCCUUGGCAGCAAAUAGUUUAUC |  |  | 18.9 nM | 194 nM |  |
| CCUCAUGUGUAUCACCACAUGAGUGGUGAUACCAGCAUCGAAAGAUGCCCUUGGCAGCACCAACAUGAGGAUCACCCAUGUAAUA | 352 nM | 101 nM |  |  |  |
| AAUAACAUGAGGAUCACCCAUGUAAAAGAUACCAGAUGCAUGAUGAUCCCUUGGCAGCUUAAACGCGAUUGAUUACAAUCGCGAA | 34.4 nM | 91.8 nM |  |  |  |
| UAUAUAUAUAUUGAUACCAGCAGAGAAAACGUUUAUCCUAACAUGAGGAUCACCCAUGUAUGCCCUUGGCAGCGGUAUAUAUAUA |  |  | 25.7 nM | 38 nM |  |
